Compound activity from PubChem.
Compounds with a hit are over-represented: about 2.8% of the library has one in this group of screens.
PGE2 EP2 inh – human EP2 receptor antagonists, primary screen, TR-FRET cAMP, C6 glioma cells. Prostaglandin E2 receptor EP2 subtype (Homo sapiens), P43116. C6 glioma cells expressing human EP2; cells stimulated with saturating PGE2. inhibition, % at 25 µM. actives 0.52% (n = 260,000). AID 1422, 2008;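 active = percent inhibition above 40 after rounding to a whole number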;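 note: rat C6 glioma host cells with rolipram phosphodiesterase inhibitor present; the protocol text gives 20 µM as final concentration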
Target sequence (P43116 whole entry, looked up): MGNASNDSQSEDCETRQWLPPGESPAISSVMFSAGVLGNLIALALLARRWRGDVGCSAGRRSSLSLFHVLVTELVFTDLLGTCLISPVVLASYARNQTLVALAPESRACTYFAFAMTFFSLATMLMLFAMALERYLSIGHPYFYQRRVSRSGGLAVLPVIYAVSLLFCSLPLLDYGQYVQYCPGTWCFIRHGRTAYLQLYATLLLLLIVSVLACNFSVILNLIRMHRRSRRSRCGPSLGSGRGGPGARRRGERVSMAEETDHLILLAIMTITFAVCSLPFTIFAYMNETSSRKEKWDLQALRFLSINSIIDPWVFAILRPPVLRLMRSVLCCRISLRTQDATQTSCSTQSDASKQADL
NPY1 pot ag – NPY-Y1 receptor potentiators or agonists, primary screen, cell-based; Neuropeptide Y receptor type 1 (Homo sapiens), P25929; activation, % at 3.6 µM; AID 1304, 2008; actives 0.37% (n = 220,000); NPY-Y1 expressing cells, potentiator/agonist activation; in the data active = activation above about 33%, passing the limit was not always enough;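 note: cells stimulated with NPY at EC10 then isoproterenol at EC100; 0% = low agonist plus stimulus and 100% = saturating agonist plus stimulus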
EP2 mod – EP2 receptor modulators, cAMP readout, primary screen, cell-based, HTRF cAMP, PGE2 stimulation. actives 0.83% (n = 260,000). EP2-expressing cells, cAMP HTRF FRET, PGE2 co-stimulation. Prostaglandin E2 receptor EP2 subtype (Homo sapiens), P43116. induction, % at 25 µM;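 active = compounds whose cAMP rise, as percent of the full-agonist control response, exceeds 60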;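 note: rat C6 glioma line stably carrying human EP2 under a CMV promoter; the protocol text gives 20 µM as final concentration; 100% = response of wells given 1 µM PGE2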
NPY Y1 blocker – NPY-Y1 receptor antagonists, primary screen, cell-based; Neuropeptide Y receptor type 1 (Homo sapiens), P25929; HEK293-CNG Y1 cells, membrane potential fluorescence; NPY at EC95, then isoproterenol; inhibition, % at 3.6 µM; actives 1% (n = 200,000); AID 1040, 2008;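 active = inhibition above the campaign mean inhibition of all tested compounds plus 3 SD, cut at about 20% in these data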;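 note: 0% = DMSO wells given NPY plus isoproterenol and 100% = isoproterenol alone without NPY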
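Material: HEK293 cells with Y1 receptor plus CNG channel; times: compound incubation 1 h at room temperature, readout 45 min post-stimulation; signal: fluorescence, membrane potential probe; read-out basis: fluorescence ratio normalized to % inhibition between controls; benchmarks: full-block control isoproterenol-only wells, zero-block control NPY plus isoproterenol wells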
NPY2 pot ag – NPY-Y2 potentiators or agonists, primary screen, cell-based; actives 0.45% (n = 220,000); cells expressing NPY-Y2, potentiator/agonist read-out; activation, % at 3.6 µM; AID 1359, 2008; in the data active = activation above about 27%;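 note: cells stimulated with NPY near EC25 plus isoproterenol at EC100; 0% = vehicle plus submaximal agonist and 100% = vehicle plus saturating agonist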
NPY Y2 blocker – NPY-Y2 receptor antagonists, primary screen, cell-based; NPY-Y2 expressing cells, antagonist mode; inhibition, % at 2.7 µM; actives 0.99% (n = 140,000); in the data active = inhibition above about 17%;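 note: 0% = vehicle with agonist challenge and 100% = reference antagonist with challenge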
An asterisk follows results filed as active; x = no result shown.

SMILES	PGE2 EP2 inh	NPY1 pot ag	EP2 mod	NPY Y1 blocker	NPY2 pot ag	NPY Y2 blocker
COc1ccc2cc(Br)ccc2c1CC(=O)N(C)C	8	14	-6	1	2	x
c1csc(CNc2nc(-c3cccs3)nc3ccccc23)c1	7	-11	7	2	10	x
O=C(NC1CCCC1)C(c1ccccc1)N(Cc1ccco1)C(=O)Cc1cccs1 (stereo not drawn)	11	-32	55	77*	-23	39*
Cc1ccc(S(=O)(=O)c2c(C)cc(C)nc2Oc2cccc(C(F)(F)F)c2)cc1	13	-3	64*	5	14	8
O=C(COc1ccccc1Cl)Nc1cccc2ncccc12	14	x	-62	x	x	x
CCOC(=O)/C(=N\Nc1ccc(Cl)cc1)c1csc(Nc2ccccc2)n1	44*	11	29	1	0	1
CCN(CC)CC[n+]1ccc2c(C)c3[nH]c4ccc(O)cc4c3c(C)c2c1	44*	x	7	x	x	x
O=C(Cn1sc2ccccc2c1=O)NC12CC3CC(CC(C3)C1)C2	132*	-3	-50	0	4	-2
O=C(COc1ccccc1)Nc1cccc(NC(=O)c2cccs2)c1	12	x	-103	x	x	x
Oc1ccccc1OCc1nc2ccccc2s1	7	-20	-24	1	-3	2
CCC(=O)N1CCN(c2ccccc2NC(=O)Cc2ccccc2)CC1	11	-17	7	24*	-17	16
NC(=O)CSc1nnnn1-c1ccccc1F	7	x	-15	x	x	x
O=[N+]([O-])c1ccccc1N/N=C/c1c[nH]c2ccccc12	22	105*	-10	-18	86*	-14
Cc1c(/C=C/C2=CCN(C)CC2)c2ccccc2n1CC(=O)N1CCCC1	x	x	-47	x	x	x
Cc1nn(-c2ccc(F)cc2)c2sc(C(=O)O)cc12	10	-36	20	23*	-26	19*
COc1ccc(OC)c(-c2[nH]nc3c2C(c2ccco2)C(C#N)=C(N)O3)c1 (stereo not drawn)	21	-18	-3	48*	-13	28*
O=[N+]([O-])c1ccc(Cl)c(CNc2ncnc3c2ncn3[C@@H]2CCCCO2)c1	43*	x	13	x	x	x
CCOC(=O)c1cccc(NC(=O)CSc2nnc3c(C)cc4cc5c(cc4n23)OCO5)c1	48*	x	3	x	x	x
CCOc1ccc(NCc2cc3c(C(C)(C)C)nn(-c4ccccc4)c3[nH]c2=O)cc1	8	56*	-9	-11	35*	-2
CN(C)c1ncc(CN(Cc2cccnc2)C2CC(C)(C)NC(C)(C)C2)cn1	9	x	5	x	x	x
CSc1ccc(NC(=O)N2CCC(c3nc(-c4ccncc4)no3)CC2)cc1	6	x	-36	x	x	x
COc1cc2c(cc1OC)-c1cc(NC3CCCCCCC3)nc(=O)n1CC2	15	-65	32	64*	-54	72*
COc1ccc([C@@H]2C[C@H](C(=O)NCc3cccs3)N(C)S(=O)(=O)N2)cc1	x	x	-56	x	x	x
CC(Sc1nc(N)c2c3c(sc2n1)CSC(C)(C)C3)C(=O)Nc1ccccc1 (stereo not drawn)	9	-12	33	22*	-16	53*
CC(=O)N(C1=C(Cl)C(=O)c2ccccc2C1=O)C1CCCCC1	124*	-6	-30	x	-39	x
SMILES	PGE2 EP2 inh	NPY1 pot ag	EP2 mod	NPY Y1 blocker	NPY2 pot ag	NPY Y2 blocker
O=C(C1CCCCC1)N1CCC[C@H]1Cn1nc(-c2ccc(F)cc2)ccc1=O	x	x	-16	x	x	x
O=C(CSCc1ccc(Cl)cc1)N/N=C/c1ccccc1	8	2	-20	2	-17	8
CC1CCCCN1C(=O)c1ccc(N)cc1 (stereo not drawn)	11	x	-13	x	x	x
C=CCOC(=O)c1sc(NC(=O)c2sc3cccc(Cl)c3c2Cl)nc1C	12	x	-48	x	x	x
CCCCn1cnc2c(c(-c3ccccc3)c(-c3ccccc3)n2Cc2ccco2)c1=N	17	52*	-34	x	52*	x
Cc1ccnc(NC(=O)C2c3ccccc3Oc3ccccc32)c1	9	x	-4	x	x	x
